# Results published in ChEMBL document CHEMBL5058577, “EUbOPEN Chemogenomics Library 2 (Multiplex)” (2022).
# System: U2OS
# Assay: Multiplex assay against U2OS
# Assay type: toxicity, cell-based
# Details: human
# Method in brief: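 With compound added, live cells were imaged on a CQ1 microscope at 37°C and 5% CO2; staining with Hoechst33342, BioTracker Green Microtubule Cytoskeleton Dye, MitoTracker Red and Annexin V Alexa Fluor 680 had been done at seeding. The CellPathfinder machine-learning gating scheme split cells into Hoechst high-intensity objects or normal cells, normal cells into healthy, pyknosed or fragmented nuclei, and pyknosed cells into mitotic or apoptotic. The tubulin, mitochondrial-mass and membrane-permeability phenotypes are per cents of healthy-nucleus cells.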
# [1] = 12 h, 1 µM, compound concentration 1 uM, replicate 1
# [2] = 12 h, 1 µM, compound concentration 1 uM, replicate 2
# [3] = 12 h, 10 µM, compound concentration 10 uM, replicate 1
# [4] = 12 h, 10 µM, compound concentration 10 uM, replicate 2
# [5] = 24 h, 1 µM, compound concentration 1 uM, replicate 1
# [6] = 24 h, 1 µM, compound concentration 1 uM, replicate 2
# [7] = 24 h, 10 µM, compound concentration 10 uM, replicate 1
# [8] = 24 h, 10 µM, compound concentration 10 uM, replicate 2
# [9] = 48 h, 1 µM, compound concentration 1 uM, replicate 1
# [10] = 48 h, 1 µM, compound concentration 1 uM, replicate 2
# [11] = 48 h, 10 µM, compound concentration 10 uM, replicate 1
# [12] = 48 h, 10 µM, compound concentration 10 uM, replicate 2
compound,measurement,setting,value
CSc1nc(NC2CCCC2)c([N+](=O)[O-])c(NC2CCCC2)n1 [GS-39783],Population Apoptotic (%),[1],82%
same,Population Fragmented Nuclei (%),[1],25%
same,Population Healthy Nuclei (%),[1],66%
same,Population Hoechst High Intensity Objects (%),[1],2%
same,Population Membrane Permeable-Phenotype (%),[1],4%
same,Population Mitochondria Different-Phenotype (%),[1],3%
same,Population Mitotic Cells (%),[1],17%
same,Population Normal (%),[1],97%
same,Population Pyknosed Nuclei (%),[1],8%
same,Population Tubulin-Different-Phenotype (%),[1],1%
same,Total Cell Count,[1],209
same,Population Apoptotic (%),[2],80%
same,Population Fragmented Nuclei (%),[2],18%
same,Population Healthy Nuclei (%),[2],76%
same,Population Hoechst High Intensity Objects (%),[2],3%
same,Population Mitochondria Different-Phenotype (%),[2],0%
same,Population Mitotic Cells (%),[2],20%
same,Population Normal (%),[2],96%
same,Population Pyknosed Nuclei (%),[2],5%
same,Total Cell Count,[2],96
same,Population Apoptotic (%),[3],88%
same,Population Fragmented Nuclei (%),[3],30%
same,Population Healthy Nuclei (%),[3],63%
same,Population Hoechst High Intensity Objects (%),[3],3%
same,Population Membrane Permeable-Phenotype (%),[3],9%
same,Population Mitochondria Different-Phenotype (%),[3],5%
same,Population Mitotic Cells (%),[3],11%
same,Population Normal (%),[3],96%
same,Population Pyknosed Nuclei (%),[3],5%
same,Population Tubulin-Different-Phenotype (%),[3],4%
same,Total Cell Count,[3],322
same,Population Apoptotic (%),[4],100%
same,Population Fragmented Nuclei (%),[4],19%
same,Population Healthy Nuclei (%),[4],75%
same,Population Hoechst High Intensity Objects (%),[4],1%
same,Population Mitochondria Different-Phenotype (%),[4],0%
same,Population Mitotic Cells (%),[4],0%
same,Population Normal (%),[4],98%
same,Population Pyknosed Nuclei (%),[4],4%
same,Population Tubulin-Different-Phenotype (%),[4],6%
same,Total Cell Count,[4],145
same,Population Apoptotic (%),[5],87%
same,Population Fragmented Nuclei (%),[5],22%
same,Population Healthy Nuclei (%),[5],64%
same,Population Hoechst High Intensity Objects (%),[5],2%
same,Population Membrane Permeable-Phenotype (%),[5],2%
same,Population Mitochondria Different-Phenotype (%),[5],1%
same,Population Mitotic Cells (%),[5],12%
same,Population Normal (%),[5],97%
same,Population Pyknosed Nuclei (%),[5],12%
same,Population Tubulin-Different-Phenotype (%),[5],1%
same,Total Cell Count,[5],269
same,Population Apoptotic (%),[6],84%
same,Population Fragmented Nuclei (%),[6],20%
same,Population Healthy Nuclei (%),[6],68%
same,Population Hoechst High Intensity Objects (%),[6],1%
same,Population Membrane Permeable-Phenotype (%),[6],1%
same,Population Mitotic Cells (%),[6],15%
same,Population Normal (%),[6],98%
same,Population Pyknosed Nuclei (%),[6],11%
same,Population Tubulin-Different-Phenotype (%),[6],0%
same,Total Cell Count,[6],119
same,Population Apoptotic (%),[7],85%
same,Population Fragmented Nuclei (%),[7],26%
same,Population Healthy Nuclei (%),[7],66%
same,Population Hoechst High Intensity Objects (%),[7],2%
same,Population Membrane Permeable-Phenotype (%),[7],6%
same,Population Mitochondria Different-Phenotype (%),[7],6%
same,Population Mitotic Cells (%),[7],14%
same,Population Normal (%),[7],97%
same,Population Pyknosed Nuclei (%),[7],6%
same,Population Tubulin-Different-Phenotype (%),[7],4%
same,Total Cell Count,[7],341
same,Population Apoptotic (%),[8],88%
same,Population Fragmented Nuclei (%),[8],18%
same,Population Healthy Nuclei (%),[8],75%
same,Population Hoechst High Intensity Objects (%),[8],3%
same,Population Membrane Permeable-Phenotype (%),[8],9%
same,Population Mitochondria Different-Phenotype (%),[8],2%
same,Population Mitotic Cells (%),[8],11%
same,Population Normal (%),[8],96%
same,Population Pyknosed Nuclei (%),[8],5%
same,Population Tubulin-Different-Phenotype (%),[8],5%
same,Total Cell Count,[8],164
same,Population Apoptotic (%),[9],88%
same,Population Fragmented Nuclei (%),[9],18%
same,Population Healthy Nuclei (%),[9],70%
same,Population Hoechst High Intensity Objects (%),[9],1%
same,Population Membrane Permeable-Phenotype (%),[9],3%
same,Population Mitochondria Different-Phenotype (%),[9],1%
same,Population Mitotic Cells (%),[9],11%
same,Population Normal (%),[9],98%
same,Population Pyknosed Nuclei (%),[9],11%
same,Population Tubulin-Different-Phenotype (%),[9],1%
same,Total Cell Count,[9],382
same,Population Apoptotic (%),[10],92%
same,Population Fragmented Nuclei (%),[10],21%
same,Population Healthy Nuclei (%),[10],71%
same,Population Hoechst High Intensity Objects (%),[10],0%
same,Population Mitotic Cells (%),[10],7%
same,Population Normal (%),[10],100%
same,Population Pyknosed Nuclei (%),[10],7%
same,Population Tubulin-Different-Phenotype (%),[10],3%
same,Total Cell Count,[10],185
same,Population Apoptotic (%),[11],89%
same,Population Fragmented Nuclei (%),[11],23%
same,Population Healthy Nuclei (%),[11],67%
same,Population Hoechst High Intensity Objects (%),[11],2%
same,Population Membrane Permeable-Phenotype (%),[11],5%
same,Population Mitochondria Different-Phenotype (%),[11],1%
same,Population Mitotic Cells (%),[11],10%
same,Population Normal (%),[11],97%
same,Population Pyknosed Nuclei (%),[11],8%
same,Population Tubulin-Different-Phenotype (%),[11],2%
same,Total Cell Count,[11],462
same,Population Apoptotic (%),[12],85%
same,Population Fragmented Nuclei (%),[12],12%
same,Population Healthy Nuclei (%),[12],81%
same,Population Hoechst High Intensity Objects (%),[12],0%
same,Population Membrane Permeable-Phenotype (%),[12],4%
same,Population Mitochondria Different-Phenotype (%),[12],3%
same,Population Mitotic Cells (%),[12],14%
same,Population Normal (%),[12],99%
same,Population Pyknosed Nuclei (%),[12],6%
same,Population Tubulin-Different-Phenotype (%),[12],3%
same,Total Cell Count,[12],231
